Results from different studies.
Protocols differ between the studies behind these lines. pIC50: −log10 of the molar value.
Effect on: cell growth or viability

Structure (SMILES) | cell line | method | concentration | time | endpoint | value
O=C(N[C@@H](Cc1ccccc1)C(=O)c1cn(-c2ccccc2)nn1)[C@H](Cc1ccccc1)NC(=O)N1CCOCC1 (single isomer, unassigned) | MRC-5 SV2 |  |  |  | CC50 | > 64 µM
COC(=O)[C@]1(O)C[C@@H](O)[C@@H](O)[C@H](OC(=O)/C=C/c2ccc(O)c(O)c2)C1 | WI-38 | WST-1 |  |  | pIC50 | 3.96
Cc1cn(CC(c2cn(C)c3ccccc23)c2cn(C)c3ccccc23)nn1 | HaCaT | MTS |  | 24 h | CC50 | > 20 µM
O=c1[nH]cc(F)c(=O)[nH]1 | WI-38 | WST-1 |  | 48 h | pIC50 | 4.20
O=C1CCCCC1=C1Sc2nc3ccc(S(=O)(=O)N4CCCC4)cc3nc2S1 | WI-38 | MTT | 50 µM | 24 h | viability | 61.3%
O=C(N[C@@H](Cc1ccccc1)C(=O)c1nccs1)[C@H](Cc1ccccc1)NC(=O)N1CCOCC1 | MRC-5 SV2 |  |  |  | CC50 | > 64 µM
O=c1oc2c(O)c(O)cc3c(=O)oc4c(O)c(O)cc1c4c23 | CEM-GFP | MTT |  | 48 h | CC50 | > 250 µg/mL
N#CC(C(=O)Nc1cccc(C(F)(F)F)c1)=C1Sc2nc3ccc(S(=O)(=O)N4CCCC4)cc3nc2S1 | WI-38 | MTT | 25 µM | 24 h | viability | 67.5%
O=C(N[C@H](CCc1ccccc1)C(=O)c1cc(Cc2ccccc2)on1)[C@H](Cc1ccccc1)NC(=O)N1CCOCC1 | MRC-5 SV2 |  |  |  | CC50 | > 64 µM
C/C=C(/C)C(=O)O[C@@H]1[C@H](OC(C)=O)c2c(ccc3ccc(=O)oc23)OC1(C)C | WI-38 | WST-1 |  |  | pIC50 | 3.92
C[C@@H]1[C@H](O)[C@@H](C)/C=C/C=C/C=C/C=C/C=C/C=C/C=C/[C@H](O[C@@H]2O[C@H](C)[C@@H](O)[C@H](N)[C@@H]2O)C[C@@H]2O[C@](O)(C[C@@H](O)C[C@@H](O)[C@H](O)CC[C@@H](O)C[C@@H](O)CC(=O)O[C@H]1C)C[C@H](O)[C@H]2C(=O)O | HaCaT | MTS |  | 24 h | CC50 | 7.95 µM
O=c1cc(-c2ccc(O)c(O)c2)oc2cc(O)cc(O)c12 | WI-38 | WST-1 |  | 48 h | pIC50 | 4.04
CCc1ncn(CC(c2c[nH]c3ccc(C)cc23)c2c[nH]c3ccc(C)cc23)c1C(=O)OC | HaCaT | MTS |  | 24 h | CC50 | > 20 µM
C[Si](C)(C)c1cc(C(=O)[C@H](Cc2ccccc2)NC(=O)[C@H](Cc2ccccc2)NC(=O)N2CCOCC2)no1 (single isomer, unassigned) | MRC-5 SV2 |  |  |  | CC50 | > 64 µM
COC(=O)c1c(C)ncn1CC(c1c[nH]c2cc(Br)ccc12)c1c[nH]c2cc(Br)ccc12 | HaCaT | MTS |  | 24 h | CC50 | > 20 µM
O=C(N[C@@H](Cc1ccccc1)C(=O)c1nc2ccccc2o1)[C@H](Cc1ccccc1)NC(=O)N1CCOCC1 | MRC-5 SV2 |  |  |  | CC50 | > 64 µM
CCOC(=O)C(C(C)=O)=C1Sc2nc3ccc(S(=O)(=O)N4CCCC4)cc3nc2S1 | WI-38 | MTT | 50 µM | 24 h | viability | 48.2%
CC1(C)CC[C@]2(C)CC[C@]3(C)[C@H]4CC=C5[C@@H](CC[C@H](O)C5(C)C)[C@]4(C)CC[C@@]3(C)[C@@H]2C1 | WI-38 | WST-1 |  |  | pIC50 | 4.20
O=C(N[C@@H](CCc1ccccc1)C(=O)c1cc(-c2ccccc2)on1)[C@H](Cc1ccccc1)NC(=O)N1CCOCC1 (single isomer, unassigned) | MRC-5 SV2 |  |  |  | CC50 | > 64 µM
COc1cccc2c1C(=O)c1c(O)c3c(c(O)c1C2=O)C[C@@](O)(C(=O)CO)C[C@@H]3O[C@H]1C[C@H](N)[C@H](O)[C@H](C)O1 | WI-38 | MTT | 3.125 µM | 24 h | viability | 64.9%
CC1(C)CC[C@]2(C)CC[C@]3(C)C(=CC[C@@H]4[C@@]5(C)CC[C@H](O)C(C)(C)[C@@H]5CC[C@]43C)[C@@H]2C1 | WI-38 | WST-1 |  | 48 h | pIC50 | 3.99
